Results taken from paper PMC5888399 (The FASEB Journal, 2017).
Like-named read-outs stand apart in the source and are kept apart here. Marks after values point to notes of the source that are not given here.

Tests used:
young mdx mice = details: short term (2 wk) treatment; cited from earlier work
[1] = S48168 plasma and GC muscle levels; assay type: in vivo, mouse; details: for Skeletal muscle (GC) concentration (mean) / Plasma concentration (mean): AGA; for Plasma concentration (mean): 20–30 min after drinking water withdrawn; for concentration at 2 h: mdx, mouse, oral, UNIBA
How it was run: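 Drug levels in plasma and gastrocnemius were measured by LC-MS/MS (ESI+, PFP column) after protein precipitation on phospholipid-removal plates, with a stable-isotope-labelled internal standard. In phase 2, blood was collected 20–30 min (AGA) or 2 h (UNIBA) after drinking water was withdrawn, following 12 wk of dosing at 10 or 50 mg/kg per day.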

[2] = system: RyR1, FKB1α, UTRN, MIOG, FSTN, BNIP3, TGF-β, CYBB; assay: Real-time PCR gene expression in GC muscle; assay type: in vivo, mouse
How it was run: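 Total RNA was extracted from gastrocnemius (UNIBA) and reverse-transcribed at 25°C for 10 min, 42°C for 50 min and 70°C for 15 min. TaqMan real-time PCR used 8 ng cDNA per reaction, singleplex, in triplicate. Targets were RyR1, FKBP1α, utrophin, myogenin, follistatin, BNIP3, TGF-β and CYBB, normalized to GAPDH.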

[3] = system: DIA and GC muscles of mdx mice; assay: Histologic evaluation; assay type: in vivo, mouse; details: for Change in % damaged, total damaged gastrocnemius (%) / CNFs in DIA / Change in % damaged, total damaged DIA (%): 12 wk; for Change in % damaged, total damaged gastrocnemius (%) / Change in % damaged, total damaged DIA (%): vs mdx vehicle; for CNFs in DIA: vehicle 72.3 ± 1.6
How it was run: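 Diaphragm and left gastrocnemius were frozen in isopentane cooled in N2 (AGA) or paraffin-fixed (UNIBA). Sections of 6–10 μm were H&E-stained. Scored items: inflammation, degeneration, regeneration, centronucleated and normal fibers, and total damaged area. Five random images were taken per section, with blinded analysis on at least 6 animals per group.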

Oral bioavailability = assay type: in vivo; details: data not shown
Ca2+-dependent calpains = assay: Calpain activity in DIA muscle lysates; assay type: in vivo, mouse; details: treated groups, 4 wk, not significant
mdx EDL muscle fibers = assay type: in vivo, mouse; details: 4 wk
[4] = Body weight, organ and muscle mass; assay type: in vivo, mouse
How it was run: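 mdx and WT mice given test compound in spring water (vehicle) ad libitum, targeting 10 or 50 mg/kg per day. Dose was calculated from weekly water volume per cage divided by animals and normalized to mean body weight. Body weight was tracked over 4 or 12 wk of treatment. Data are means ± sem. WT vs mdx vehicle was compared by unpaired t test; doses vs mdx vehicle by 1-way ANOVA with Dunnett's test.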

[5] = system: FDB muscle fibers of mdx mice; assay: Fura-2 microfluorescence, resting cytosolic Ca2+ in isolated FDB myofibers; assay type: in vivo, mouse; details: 4 wk
How it was run: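 FDB muscles were dissected after 4 wk of drinking-water dosing. Myofibers were isolated enzymatically in Ringer's with 0.8–1 mg/ml collagenase type XI-S for 45 min at 37°C, under constant agitation and O2 flux. Resting cytosolic Ca2+ was then measured by fura-2 microfluorescence (UNIBA).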

[6] = system: PKA-phosphorylated RyR channels in SR vesicles from either cardiac or skeletal muscles; assay: Calstabin rebinding to RyR channels in SR vesicles; assay type: binding; details: data not shown
exercised mdx mice [7] = assay: Forelimb grip strength; assay type: in vivo, mouse; details: for Percentage change in normalized forelimb grip strength: vs mdx vehicle
How it was run: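 Mice were treadmill-exercised to unmask the phenotype. Forelimb grip force was measured weekly with a grip strength meter, at least 48 h after the last treadmill session: at UNIBA in phase 1 (4 wk), and at UNIBA and AGA in phase 2 (12 wk). Values were normalized to body weight. Outputs were percentage change vs WT or mdx vehicle and recovery score relative to the WT–mdx difference.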

DIA muscle of mdx mice = assay type: in vivo, mouse
EDL muscle of mdx mice = assay type: in vivo, mouse; details: for % change EDL twitch force: vs mdx vehicle
creatine kinase (CK) = assay: CK serum levels; assay type: in vivo, mouse
How it was run: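 Serum was taken from blood drawn by cardiac puncture. CK was measured spectrophotometrically with a diagnostic kit. Mice received drinking-water dosing of 10 or 50 mg/kg per day, with spring water as vehicle.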

exercised mdx mice [8] = assay: Hindlimb grip strength; assay type: in vivo, mouse; details: 12 wk, AGA
How it was run: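 In the 12-wk phase 2 study at AGA, treadmill-exercised mice had hindlimb grip force measured weekly with a grip strength meter, at least 48 h after the last treadmill session. Dosing was via drinking water at 10 or 50 mg/kg per day, with spring water as vehicle.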

[9] = 50 mg/kg per day, 4 wk, not significant

## COc1ccc2c(c1)CN(C)CCS2 [S107]
Young mdx mice
  Muscle function in young mdx mice: improved muscle function

## COc1ccc2c(c1)CN(Cc1ccc(C(=O)O)cc1)CCS2 [S48168/ARM210]
[1]; 10 mg/kg, 12 wk treatment
  Skeletal muscle (GC) concentration (mean): 0.552 µg/g
  Plasma concentration (mean): 6125 ng/mL
[1]; 50 mg/kg, 12 wk treatment
  Skeletal muscle (GC) concentration (mean): 1.716 µg/g
  Plasma concentration (mean): 18775 ng/mL
[1]; gastrocnemius (GC) skeletal muscle, 10 mg/kg, Skeletal muscle (GC) concentration (mean), 4 wk treatment
  concentration at 2 h: 151 ng/g
[1]; gastrocnemius (GC) skeletal muscle, 10 mg/kg, Skeletal muscle (GC) concentration (mean), 12 wk treatment
  concentration at 2 h: 123 ng/g
[1]; gastrocnemius (GC) skeletal muscle, 50 mg/kg, Skeletal muscle (GC) concentration (mean), 4 wk treatment
  concentration at 2 h: 512 ng/g
[1]; gastrocnemius (GC) skeletal muscle, 50 mg/kg, Skeletal muscle (GC) concentration (mean), 12 wk treatment
  concentration at 2 h: 1160 ng/g
[1]; plasma, 10 mg/kg, Plasma concentration (mean), 10 mg/kg, 4 wk treatment, about 2 h after drinking water withdrawn
  concentration at 2 h: 881 ng/mL
[1]; plasma, 50 mg/kg, Plasma concentration (mean), 50 mg/kg, 4 wk treatment, about 2 h after drinking water withdrawn
  concentration at 2 h: 3020 ng/mL
[2]; 50 mg/kg per day, 4 wk
  BNIP3 gene expression level vs mdx vehicle: trend toward an increase
  Gene expression of RyR1 compared with WT mice: significant increase
[2]; 10 or 50 mg/kg per day, 4 wk
  Expression of RyR1, FKB1α, UTRN, MIOG, FSTN, TGF-β, or CYBB vs mdx vehicle: No significant changes
[2]; any dose, 12 wk
  Expression level of RyR1, calstabin, or BNIP3: No significant changes
[3]; 10 mg/kg per day, AGA
  Change in % damaged, total damaged gastrocnemius (%): 1%
[3]; 10 mg/kg, UNIBA
  CNFs in DIA: 62.4 ± 2.9%
[3]; 50 mg/kg per day, 4 wk
  Percentage of regenerating area in GC: significant increases
[3]; [9]
  Percentage of regeneration in DIA: increase in the percentage of regeneration
  Percentage of total damage in DIA: reduction in the percentage of total damage
[3]; 50 mg/kg per day, 4 wk, significant
  Percentage of total damage in GC: decreases
[3]; 50 mg/kg per day, AGA
  Change in % damaged, total damaged DIA (%): −10* %
  Change in % damaged, total damaged gastrocnemius (%): 5%
[3]; 50 mg/kg per day, UNIBA
  Change in % damaged, total damaged DIA (%): −19%
[3]; 50 mg/kg, UNIBA
  CNFs in DIA: 53.3 ± 2.5%
[3]; either dose, 4 wk
  Number of CNF vs normal fibers in DIA or GC: No marked differences
Oral bioavailability
  Oral bioavailability: good oral bioavailability
Ca2+-dependent calpains
  Calpain activity in DIA: trend toward a reduction
Mdx EDL muscle fibers; 50 mg/kg per day, all durations of depolarizing pulses
  Mechanical threshold: potential for fiber contraction, rheobase voltage: significant shift in the potential for fiber contraction toward WT values
Mdx EDL muscle fibers; printed 50 mg/kg per day
  Mechanical threshold: rheobase voltage: slight but nonsignificant effect
[4]; 10 mg/kg per day, 4 wk
  Heart mass normalized to body weight vs mdx vehicle: lower normalized mean value
[4]; 10 mg/kg per day, 12 wk, UNIBA
  Quadriceps mass, absolute and normalized: significant increase
[4]; 50 mg/kg per day, 12 wk, UNIBA, n = 8
  Liver mass normalized to body weight: 56.39 ± 2.61 g/g × 1000
[4]; 4 wk
  Mass of various skeletal muscles: no drug effect
[4]; 10 or 50 mg/kg per day, 4 wk, phase 1
  Body weight vs mdx vehicle: no changes in body weight
[4]; 12 wk, UNIBA and AGA, any time point
  Body weight vs mdx vehicle: no changes in body weight
[5]; 10 mg/kg per day
  Level of cytosolic Ca2+ vs mdx vehicle: no difference
[5]; 50 mg/kg per day
  Reduction in cytosolic Ca2+ vs mdx vehicle myofibers: 25%
[6]
  Calstabin binding to PKA-phosphorylated RyR channels: effectively re-establish calstabin binding
Exercised mdx mice [7]; 10 mg/kg per day, 12 wk, AGA
  Normalized forelimb grip strength vs mdx vehicle: no statistically significant effect
Exercised mdx mice [7]; 10 mg/kg, week 12, UNIBA
  Recovery score, normalized forelimb force: 35%
Exercised mdx mice [7]; 10 mg/kg, week 12, UNIBA, vehicle 4.06 ± 0.20
  Normalized forelimb force: 5 ± 0.23 KGF/kg
Exercised mdx mice [7]; 10 mg/kg/d, 12 wk, AGA
  Percentage change in normalized forelimb grip strength: +3%
Exercised mdx mice [7]; 50 mg/kg per day, 12 wk, AGA, vehicle 3.62 ± 0.14
  Normalized forelimb grip strength: 3.99 ± 0.15 KGF/kg
Exercised mdx mice [7]; 50 mg/kg per day, W4, phase 1 UNIBA
  Recovery score, absolute forelimb strength: 70%
Exercised mdx mice [7]; 50 mg/kg, week 12, UNIBA
  Recovery score, normalized forelimb force: 12%
Exercised mdx mice [7]; 50 mg/kg/d, 12 wk, AGA
  Percentage change in normalized forelimb grip strength: +10** %
Exercised mdx mice [7]; 50 mg/kg/d, 12 wk, UNIBA
  Percentage change in normalized forelimb grip strength: +8%
DIA muscle of mdx mice; 10 mg/kg per day, 12 wk, UNIBA, vs mdx vehicle
  % change DIA twitch force: +2%
DIA muscle of mdx mice; 50 mg/kg per day, 4 wk
  DIA specific tetanic force vs mdx vehicle: significantly higher
DIA muscle of mdx mice; 50 mg/kg per day, 4 wk, 120 and 140 Hz
  DIA force–frequency relationship vs mdx vehicle: significantly higher values
DIA muscle of mdx mice; any dose level, 4 wk
  DIA fatigue and recovery from fatigue: no effect
EDL muscle of mdx mice; 10 mg/kg per day, 12 wk, AGA
  % change EDL twitch force: −2%
EDL muscle of mdx mice; 10 mg/kg per day, 12 wk, UNIBA
  % change EDL twitch force: −1%
EDL muscle of mdx mice; 50 mg/kg per day, 12 wk, AGA
  % change EDL twitch force: +6%
EDL muscle of mdx mice; 50 mg/kg per day, 12 wk, UNIBA
  EDL stiffness: slight but not significant amelioration
EDL muscle of mdx mice; 12 wk, data not shown
  EDL fatigue-related decline in force and recovery from fatigue vs mdx vehicle: no differences
  EDL muscle-contraction kinetics (time to peak, half relaxation time): no effect
EDL muscle of mdx mice; both doses, 4 wk
  EDL muscle force (twitch and specific tetanic): no effect
EDL muscle of mdx mice; either dose, 12 wk, UNIBA
  Force decrease in EDL muscle from eccentric contraction: No protective effect
Creatine kinase (CK); 12 wk, UNIBA and AGA
  CK level: no significant changes
Creatine kinase (CK); either dosage, 4 wk
  Serum level of CK vs mdx vehicle: No significant change
Exercised mdx mice [8]; 50 mg/kg per day
  Normalized hindlimb grip strength: statistically significant ameliorative effect
Exercised mdx mice [8]; treatment groups
  Absolute hindlimb grip strength vs mdx vehicle: no differences
